Experimental data published in ChEMBL document CHEMBL4028848, “Discovery of N-{4-[5-(4-Fluorophenyl)-3-methyl-2-methylsulfanyl-3H-imidazol-4-yl]-pyridin-2-yl}-acetamide (CBS-3595), a Dual p38α MAPK/PDE-4 Inhibitor with Activity against TNFα-Related Diseases” (J Med Chem, 2017).
Activity calls are given as the source filed them. The rule behind the calls is not given here.

Key:
[1] = molecular target: Mitogen-activated protein kinase 8 (Homo sapiens) (UniProt P45983); test: Inhibition of JNK1alpha1 (unknown origin) at 10 uM
[2] = molecular target: Tyrosine-protein kinase Lck (Homo sapiens) (UniProt P06239); test: Inhibition of Lck (unknown origin) at 10 uM
[3] = molecular target: Mitogen-activated protein kinase 11 (Homo sapiens) (UniProt Q15759); test: Inhibition of p38MAPK beta (unknown origin) at 10 uM relative to control
Canis familiaris = test: AUC (0 to t) in Beagle dog assessed as 4-(4-(4-fluorophenyl)-1-methyl-2-(methylsulfinyl)-1H-imidazol-5-yl)pyridin-2-amine level at 40 mg/kg, po by LC-MS/MS analysis; format: ADME, organism-based, Canis lupus familiaris; conditions: in vivo
How it was run: (§1)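 Toxicokinetics from a maximum-tolerated-dose study in four Beagle dogs given 40 mg/kg orally. Plasma levels of both parent and its predominant metabolite were monitored.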

Liver [4] = test: Drug level in human liver microsomes treated with CBS-3595 at 10 to 100 uM; format: ADME, microsome
How it was run: (§2)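 Test compound incubated at 10, 30 and 100 μM with liver microsomes from rat, Cynomolgus monkey or human, and metabolites monitored.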

Saccharomyces cerevisiae = test: Inhibition of yeast CK1 at 10 uM relative to control
[5] = molecular target: Tyrosine-protein kinase Lyn (Homo sapiens) (UniProt P07948); test: Inhibition of Lyn (unknown origin) at 10 uM relative to control
[6] = molecular target: Receptor-interacting serine/threonine-protein kinase 2 (Homo sapiens) (UniProt O43353); test: Inhibition of RIPK2 (unknown origin) at 10 uM relative to control
Cynomolgus monkey = test: In vivo inhibition of P38 MAPKalpha in cynomolgus monkey assessed as decrease in TNFalpha level in LPS-stimulated whole blood at 12 mg/kg, po pretreated followed by LPS addition measured after 1 day relative to control; format: functional; conditions: Macaca fascicularis
How it was run: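 Cynomolgus monkeys were dosed orally, then whole blood was stimulated ex vivo with LPS. TNFα release was compared with vehicle-dosed animals.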

Liver [7] = test: Drug metabolism in rat liver microsomes assessed as 4-(4-(4-fluorophenyl)-1-methyl-2-(methylsulfonyl)-1H-imidazol-5-yl)pyridin-2-amine formation at 10 to 100 uM; format: ADME, microsome; how it was run: as §2
[8] = Drug metabolism in cynomolgus monkey liver microsomes assessed as 4-(4-(4-fluorophenyl)-1-methyl-2-(methylsulfonyl)-1H-imidazol-5-yl)pyridin-2-amine formation at 10 to 100 uM; format: ADME, Macaca fascicularis, microsome; how it was run: as §2
Rattus norvegicus [9] = test: In vivo inhibition of P38 MAPKalpha in Lewis rat assessed as decrease in LPS-stimulated TNFalpha level in serum at 10 mg/kg, po pretreated for 3 hrs followed by LPS addition measured after 1.5 hrs post dose; format: functional, organism-based
How it was run: (§3)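 Lewis rats, n = 8/group: females dosed orally at 10 mg/kg at −1, −3 or −5 h relative to LPS challenge, plus one male group dosed at −1 h. Male and female vehicle controls were given at −1 h. Serum TNFα was measured after LPS and compared with vehicle.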

Rattus norvegicus [10] = test: In vivo inhibition of P38 MAPKalpha in Lewis rat assessed as decrease in LPS-stimulated TNFalpha level in serum at 10 mg/kg, po pretreated for 5 hrs followed by LPS addition measured after 1.5 hrs post dose; format: functional, organism-based; how it was run: as §3
[11] = Drug uptake in LPS-stimulated female Lewis rat serum at 10 mg/kg, po pretreated for 1 hrs followed by LPS addition measured after 1.5 hrs post dose; format: ADME, organism-based; conditions: read-out: Drug uptake
How it was run: (§4)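 Female Lewis rats, n = 8/group, dosed orally at 10 mg/kg at 1, 3 or 5 h before LPS challenge. Serum aliquots taken 1.5 h after LPS were used to measure drug concentration.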

Rattus norvegicus [12] = test: Antiarthritic activity in Lewis rat assessed as change in paw volume at 50 mg/kg, po qd administered for 10 days; format: functional, organism-based
How it was run: (§5)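 Collagen-induced arthritis in male Lewis rats (5–6 per group). Groups received vehicle, dexamethasone 1 mg/kg, test item 50 mg/kg once daily, or 25 mg/kg twice daily for 10 days. Body weight, arthritic score and paw volume were monitored, and serum COMP was measured at the end.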

Rattus norvegicus [13] = test: Antiarthritic activity in Lewis rat assessed as change in paw volume at 25 mg/kg, po bid administered for 10 days; format: functional, organism-based; how it was run: as §5
Rattus norvegicus [14] = test: Antiarthritic activity in Lewis rat assessed as collagen oligomeric matrix protein level in serum at 25 mg/kg, po bid administered for 10 days (Rbv = 0.17 +/- 0.02 U/l); format: functional; how it was run: as §5
[15] = AUC (0 to t) in mongrel dog at 30 mg/kg, po by LC-MS/MS analysis; format: ADME, organism-based, Canis lupus familiaris; conditions: in vivo
How it was run: (§6)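 Two mongrel dogs received a single oral dose of 30 mg/kg. Blood was sampled from 0.25 to 24 h and plasma parent concentrations were determined.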

[16] = AUC (0 to infinity) in mongrel dog at 30 mg/kg, po by LC-MS/MS analysis; format: ADME, organism-based, Canis lupus familiaris; parameters: dose 30 mg/kg, time infinity, route oral; conditions: in vivo; how it was run: as §6
[17] = Cmax in Beagle dog at 40 mg/kg, po by LC-MS/MS analysis; format: ADME, organism-based, Canis lupus familiaris; parameters: dose 40 mg/kg, route oral; conditions: in vivo; how it was run: as §1
[18] = Tmax in Beagle dog at 40 mg/kg, po by LC-MS/MS analysis; format: ADME, organism-based, Canis lupus familiaris; conditions: in vivo
[19] = Half life in Beagle dog at 40 mg/kg, po by LC-MS/MS analysis; format: ADME, organism-based, Canis lupus familiaris; conditions: in vivo
How it was run: (§7)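 Oral single-dose PK; plasma concentrations of parent and metabolite measured. Dogs: blood sampled 0.25 to 24 h after dosing. Humans: healthy subjects, placebo-controlled single-blind randomized consecutive dosing, plasma sampled predose and 0.25–36 h post dose. 10 mg also given fasting and fed in crossover. Parameters derived from individual concentration–time profiles.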

[20] = AUC (0 to t) in female Sprague-Dawley rat at 30 mg/kg, po by LC-MS/MS analysis; format: ADME, organism-based; conditions: in vivo
How it was run: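 Rats of each sex received a single oral dose of 30 mg/kg. Plasma concentration–time profiles of parent were determined separately for females and males.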

[21] = Cmax in male Sprague-Dawley rat at 30 mg/kg, po by LC-MS/MS analysis; format: ADME, organism-based; parameters: dose 30 mg/kg, route oral; conditions: in vivo
Rattus norvegicus [22] = test: Toxicity in rat assessed as effect on respiratory rate by measuring increase in peak expiratory flow 300 mg/kg, po administered as single dose; format: organism-based; conditions: in vivo
Rattus norvegicus [23] = test: Toxicity in Sprague-Dawley rat assessed as hypoactivity at 2000 mg/kg, po administered via gavage measured on day 1 and 2; format: organism-based; conditions: in vivo
Rattus norvegicus [24] = test: Toxicity in Sprague-Dawley rat assessed as increase in piloerection at 150 mg/kg, po administered via gavage for daily 28 days followed by 2 weeks off without dosing; format: organism-based; conditions: in vivo
Rattus norvegicus [25] = test: Toxicity in Sprague-Dawley rat assessed as increase in ptyalism at 150 mg/kg, po administered via gavage for daily 28 days followed by 2 weeks off without dosing; format: organism-based; conditions: in vivo
Salmonella typhimurium = test: Genotoxicity in Salmonella typhimurium in absence of S9 fraction by Ames test; format: toxicity; conditions: salmonella enterica subsp. enterica serovar typhimurium
How it was run: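 Bacterial reverse mutation (Ames) test in S. typhimurium and E. coli strains, run with and without S9 mix.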

Homo sapiens [26] = test: Toxicity in human assessed as effect on blood pressure at 50 mg, po administered as single dose; format: organism-based; conditions: in vivo
Homo sapiens [27] = test: Cmax in human assessed as 4-(4-(4-fluorophenyl)-1-methyl-2-(methylsulfinyl)-1H-imidazol-5-yl)pyridin-2-amine formation at 20 mg, po administered as single dose; format: ADME, organism-based; parameters: dose 20 mg, route oral; conditions: in vivo; how it was run: as §7
[28] = Drug uptake in LPS-stimulated female Lewis rat serum at 10 mg/kg, po pretreated for 3 hrs followed by LPS addition measured after 1.5 hrs post dose; format: ADME, organism-based; conditions: read-out: Drug uptake; how it was run: as §4

Sequence of Mitogen-activated protein kinase 8 (Homo sapiens) (P45983 whole entry): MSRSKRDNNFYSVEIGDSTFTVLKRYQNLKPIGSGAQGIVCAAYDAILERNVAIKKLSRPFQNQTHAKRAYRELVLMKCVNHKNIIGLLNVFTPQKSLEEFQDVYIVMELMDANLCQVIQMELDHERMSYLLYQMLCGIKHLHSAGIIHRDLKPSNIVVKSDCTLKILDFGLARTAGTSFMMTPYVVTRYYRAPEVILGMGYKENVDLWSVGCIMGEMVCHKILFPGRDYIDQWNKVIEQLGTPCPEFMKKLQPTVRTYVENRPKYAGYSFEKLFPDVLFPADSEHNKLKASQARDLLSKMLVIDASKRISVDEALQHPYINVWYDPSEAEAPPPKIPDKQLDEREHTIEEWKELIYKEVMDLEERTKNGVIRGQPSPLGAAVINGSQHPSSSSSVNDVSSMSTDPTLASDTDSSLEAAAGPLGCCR
Sequence of Mitogen-activated protein kinase 11 (Homo sapiens) (Q15759 whole entry): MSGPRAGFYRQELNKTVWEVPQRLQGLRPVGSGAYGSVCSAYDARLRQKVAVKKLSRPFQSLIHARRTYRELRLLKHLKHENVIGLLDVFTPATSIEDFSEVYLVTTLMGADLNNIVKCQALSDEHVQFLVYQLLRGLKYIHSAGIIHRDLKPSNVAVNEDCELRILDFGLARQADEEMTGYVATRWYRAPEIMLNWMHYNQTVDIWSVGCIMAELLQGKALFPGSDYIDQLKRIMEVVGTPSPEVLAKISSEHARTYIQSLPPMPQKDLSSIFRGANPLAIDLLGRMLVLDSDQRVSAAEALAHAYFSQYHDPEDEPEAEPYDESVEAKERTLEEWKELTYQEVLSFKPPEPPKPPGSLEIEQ
Sequence of Tyrosine-protein kinase Lck (Homo sapiens) (P06239 2-509 limits assumed): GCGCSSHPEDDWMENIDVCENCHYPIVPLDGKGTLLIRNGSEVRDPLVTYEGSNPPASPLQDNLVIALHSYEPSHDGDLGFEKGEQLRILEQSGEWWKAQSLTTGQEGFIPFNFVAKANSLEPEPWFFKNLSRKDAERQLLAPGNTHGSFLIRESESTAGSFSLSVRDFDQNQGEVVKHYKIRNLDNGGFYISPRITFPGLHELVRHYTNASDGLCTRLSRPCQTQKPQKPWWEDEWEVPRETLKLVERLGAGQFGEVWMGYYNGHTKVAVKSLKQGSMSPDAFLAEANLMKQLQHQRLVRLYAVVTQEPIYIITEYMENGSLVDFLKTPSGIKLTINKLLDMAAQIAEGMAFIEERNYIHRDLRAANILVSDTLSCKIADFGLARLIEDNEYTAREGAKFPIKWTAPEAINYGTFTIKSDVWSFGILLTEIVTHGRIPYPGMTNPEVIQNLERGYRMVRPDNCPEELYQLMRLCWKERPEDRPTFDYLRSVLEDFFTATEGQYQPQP
Sequence of Tyrosine-protein kinase Lyn (Homo sapiens) (P07948 2-512 limits assumed): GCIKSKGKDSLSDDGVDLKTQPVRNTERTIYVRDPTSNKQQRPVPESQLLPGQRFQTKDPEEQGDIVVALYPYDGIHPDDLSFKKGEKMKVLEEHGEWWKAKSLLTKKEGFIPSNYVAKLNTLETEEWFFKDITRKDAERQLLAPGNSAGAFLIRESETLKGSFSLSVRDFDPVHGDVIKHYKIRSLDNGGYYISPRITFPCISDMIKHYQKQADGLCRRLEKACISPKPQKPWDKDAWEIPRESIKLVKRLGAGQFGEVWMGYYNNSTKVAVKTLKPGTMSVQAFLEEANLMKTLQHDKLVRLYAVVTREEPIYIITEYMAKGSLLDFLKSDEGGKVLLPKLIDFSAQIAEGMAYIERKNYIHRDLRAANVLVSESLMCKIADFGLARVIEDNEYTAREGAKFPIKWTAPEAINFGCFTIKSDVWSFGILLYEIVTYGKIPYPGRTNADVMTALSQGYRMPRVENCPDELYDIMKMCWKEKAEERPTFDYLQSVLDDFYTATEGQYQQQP
Sequence of Receptor-interacting serine/threonine-protein kinase 2 (Homo sapiens) (O43353 whole entry): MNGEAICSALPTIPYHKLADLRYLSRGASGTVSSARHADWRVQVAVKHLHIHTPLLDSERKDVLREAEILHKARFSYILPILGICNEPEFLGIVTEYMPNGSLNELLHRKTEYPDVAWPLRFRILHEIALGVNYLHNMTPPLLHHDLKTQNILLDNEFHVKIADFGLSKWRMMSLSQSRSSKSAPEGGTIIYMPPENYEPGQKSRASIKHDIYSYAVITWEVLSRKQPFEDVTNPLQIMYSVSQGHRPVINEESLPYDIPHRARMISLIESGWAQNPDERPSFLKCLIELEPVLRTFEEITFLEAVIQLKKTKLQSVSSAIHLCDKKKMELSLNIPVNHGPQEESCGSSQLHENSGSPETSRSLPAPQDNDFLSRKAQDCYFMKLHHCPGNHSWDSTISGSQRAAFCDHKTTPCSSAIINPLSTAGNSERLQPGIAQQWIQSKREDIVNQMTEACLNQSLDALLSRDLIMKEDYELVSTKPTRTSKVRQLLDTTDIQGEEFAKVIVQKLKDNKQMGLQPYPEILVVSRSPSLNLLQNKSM

Q: With `Cn1c([S+](C)[O-])nc(-c2ccc(F)cc2)c1-c1ccnc(N)c1` (configuration not stated) as the compound, how does the inhibition [1] read?
A: The inhibition was “inactive”.

Q: And the inhibition [2]?
A: The inhibition was “inactive”.

Q: And the inhibition [3]?
A: The inhibition was “inactive”.

Q: And the AUCt (Canis familiaris)?
A: The AUCt was 86.5 µM·h.

Q: And the Drug metabolism (Liver [4])?
A: Its Drug metabolism is “Metabolite_Detected”.

Q: What does the source list for `CC(=O)Nc1cc(-c2c(-c3ccc(F)cc3)nc([S+](C)[O-])n2C)ccn1` (configuration not stated)?
A: inhibition (Saccharomyces cerevisiae): 97%; inhibition [5]: 31%; inhibition [6]: 33%; inhibition in vivo at 12 mg/kg (Cynomolgus monkey): 50%; Drug metabolism (Liver [7]): Metabolite_Detected; Drug metabolism [8]: Metabolite_Detected; inhibition (Rattus norvegicus [9]): Active; inhibition (Rattus norvegicus [10]): Active; concentration at 1.5 h [11]: 237 ng/mL; Activity (Rattus norvegicus [12]): inactive; Activity (Rattus norvegicus [13]): inactive; Activity (Rattus norvegicus [14]): 0.08 U/L; AUC(0-t) [15]: 95 µM·h; AUC(0-inf) [16]: 96.8 µM·h; Cmax [17]: 15.6 µM; Tmax [18]: 1.5 h; half-life [19]: 7.8 h; AUC(0-t) [20]: 40.9 µM·h; Cmax [21]: 3.4 µM; Activity (Rattus norvegicus [22]): Toxic; Activity (Rattus norvegicus [23]): Toxic; Activity (Rattus norvegicus [24]): Toxic; Activity (Rattus norvegicus [25]): Toxic; Activity (Salmonella typhimurium): Non-Toxic; Activity (Homo sapiens [26]): Non-Toxic; Cmax (Homo sapiens [27]): 0.309 µM; concentration at 1.5 h [28]: 526 ng/mL
